Source: ChEMBL document CHEMBL4033681, “Lipase-catalyzed kinetic resolution as key step in the synthesis of enantiomerically pure σ ligands with 2-benzopyran structure” (Bioorg Med Chem, 2017)
The source made the active and inactive calls. The calls are words filed in the database; no cut-off is given here.

Columns and labels:
[1] = Displacement of [3H]-(+)-MK-801 from NMDA receptor PCP binding site in pig brain cortex membranes after 120 mins by microbeta scintillation counting method; format: cell membranes, Sus scrofa
[2] = target: Sigma non-opioid intracellular receptor 1 (Cavia porcellus, UniProt Q60492); assay: Displacement of [3H]-(+)-pentazocine from sigma-1 receptor in guinea pig brain membranes after 120 mins by microbeta scintillation counting method; format: cell membranes, Membrane
[3] = target: T1, Sigma intracellular receptor 2 (Rattus norvegicus, UniProt Q5U3Y7); assay: Displacement of [3H]DTG from sigma-2 receptor in rat liver membranes after 120 mins by microbeta scintillation counting method; format: cell membranes, Membrane
T1 sequence (Q5U3Y7 whole entry): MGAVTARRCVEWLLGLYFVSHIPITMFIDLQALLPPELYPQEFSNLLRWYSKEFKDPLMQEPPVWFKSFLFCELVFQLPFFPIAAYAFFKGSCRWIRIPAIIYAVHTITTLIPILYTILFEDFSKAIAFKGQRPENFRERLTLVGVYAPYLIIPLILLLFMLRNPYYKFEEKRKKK

[4] = target: T2, Sigma intracellular receptor 2 (Rattus norvegicus) (UniProt Q5U3Y7); assay: Displacement of [3H]DTG from sigma-2 receptor in rat liver membranes at 1 uM after 120 mins by microbeta scintillation counting method relative to control; format: cell membranes; conditions: Membrane
T2 sequence (whole entry): T1 sequence (Q5U3Y7 whole entry)
In short: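 Rat liver homogenate was the receptor source, labelled with [³H]-di-o-tolylguanidine. Excess (+)-pentazocine was added to mask σ1 sites.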

[5] = target: 3-beta-hydroxysteroid-Delta(8),Delta(7)-isomerase (Homo sapiens) (UniProt Q15125); assay: Inhibition of sterol-delta8/delta7-isomerase in human HL60 cells assessed as accumulation of cholesta-8,14-dienol at 50 uM after 24 hrs; format: cell-based
In short: (§1)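 HL-60 cells were screened for inhibition of post-squalene cholesterol-biosynthesis enzymes. Sterol pattern was checked at 1 µM test concentration, and cholesta-8,14-dienol accumulation was examined at 50 µM.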

[6] = target: 3-beta-hydroxysteroid-Delta(8),Delta(7)-isomerase (Homo sapiens) (UniProt Q15125); assay: Inhibition of sterol-delta8/delta7-isomerase in human HL60 cells assessed as change in sterol pattern at 1 uM after 24 hrs; format: cell-based; in short: as §1
Yarrowia lipolytica [7] = assay: Inhibition of Yarrowia lipolytica DSM 1345 sterol-delta8/delta7-isomerase assessed as change in sterol pattern at 4 ug/ml after 48 hrs by GC-MS analysis
In short: (§2)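 Cellular assay in the model yeast Yarrowia lipolytica, with compounds at 4 µg/mL. Both growth and the sterol pattern were monitored as read-outs of fungal sterol-Δ8/Δ7-isomerase inhibition.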

Yarrowia lipolytica [8] = assay: Growth inhibition of Yarrowia lipolytica DSM 1345 at 4 ug/ml; format: functional; in short: as §2

3-beta-hydroxysteroid-Delta(8),Delta(7)-isomerase (Homo sapiens), sequence (Q15125 whole entry): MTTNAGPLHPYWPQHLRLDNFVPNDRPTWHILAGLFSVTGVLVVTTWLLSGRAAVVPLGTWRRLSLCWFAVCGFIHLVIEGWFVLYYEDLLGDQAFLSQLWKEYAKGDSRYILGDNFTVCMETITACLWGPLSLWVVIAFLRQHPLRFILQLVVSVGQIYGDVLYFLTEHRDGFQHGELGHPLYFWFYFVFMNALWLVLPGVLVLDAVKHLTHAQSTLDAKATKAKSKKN
Sigma non-opioid intracellular receptor 1, sequence (Q60492 whole entry): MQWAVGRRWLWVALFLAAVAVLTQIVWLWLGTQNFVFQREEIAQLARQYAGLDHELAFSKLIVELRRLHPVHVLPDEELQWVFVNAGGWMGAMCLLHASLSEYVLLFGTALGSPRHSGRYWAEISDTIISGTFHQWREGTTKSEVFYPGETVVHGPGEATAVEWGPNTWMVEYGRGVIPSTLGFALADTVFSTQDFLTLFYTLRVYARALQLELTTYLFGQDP

SMILES	IC50 [1] [nM]	Ki [2] [nM]	Ki [3] [nM]	also measured
CCCCCCCCN1CCC2(CC1)O[C@H](CCO)Cc1ccccc12	> 10000	56	260	
FCC[C@@H]1OC2(CCN(Cc3ccccc3)CC2)c2ccccc21		2.3		
COC(=O)C[C@@H]1Cc2ccccc2[C@H](CCN2CCCCC2)O1	> 10000	860		inhibition [4]: 39%
OCCC1Cc2ccccc2C2(CCN(CCCc3ccccc3)CC2)O1 (racemic)				inhibition [5]: Active; inhibition [6]: inactive; inhibition (Yarrowia lipolytica [7]): inactive; growth inhibition (GI) (Yarrowia lipolytica [8]): inactive
COC(=O)C[C@@H]1Cc2ccccc2[C@H](CCN2CCC(c3ccccc3)CC2)O1	> 10000	43	32	
FCC[C@H]1OC2(CCN(Cc3ccccc3)CC2)c2ccccc21		0.57		
OCC[C@H]1Cc2ccccc2C2(CCN(CC3CCCCC3)CC2)O1	> 10000		510	
OCC[C@@H]1Cc2ccccc2C2(CCN(CCCc3ccccc3)CC2)O1	> 10000		519	
OCC[C@H]1Cc2ccccc2C2(CCN(Cc3ccccc3)CC2)O1	> 10000			inhibition [4]: 21%
COC(=O)C[C@H]1Cc2ccccc2[C@@H](CCN2CCC(c3ccccc3)CC2)O1	> 10000	33	525	
CCCCCCCCN1CCC2(CC1)O[C@@H](CCO)Cc1ccccc12	> 10000	24	68	
COC(=O)C[C@H]1Cc2ccccc2[C@@H](CCN2CCCCC2)O1	> 10000	556		inhibition [4]: 13%
CCCCCCCCN1CCC2(CC1)OC(CCO)Cc1ccccc12 (racemic)				inhibition [5]: Active; inhibition [6]: inactive; inhibition (Yarrowia lipolytica [7]): inactive; growth inhibition (GI) (Yarrowia lipolytica [8]): inactive
COC(=O)CC1Cc2ccccc2C(CCN2CCC(c3ccccc3)CC2)O1 (racemic)				inhibition [5]: Active; inhibition [6]: inactive; inhibition (Yarrowia lipolytica [7]): inactive; growth inhibition (GI) (Yarrowia lipolytica [8]): inactive
OCC[C@@H]1Cc2ccccc2C2(CCN(CC3CCCCC3)CC2)O1	> 10000		614	
OCC[C@@H]1Cc2ccccc2C2(CCN(Cc3ccccc3)CC2)O1	> 10000			inhibition [4]: 9%
OCC[C@H]1Cc2ccccc2C2(CCN(CCCc3ccccc3)CC2)O1	> 10000		1220	
